This note sets out measurements from ChEMBL document CHEMBL1131213, “Novel euglycemic and hypolipidemic agents. 1” (J Med Chem, 1998).

Data set [1] deals with Mus musculus. Put plainly: Percent reduction in triglyceride (TG) after 9 days of dosing in db/db is evaluated in mice for euglycemic and hypolipidemic activities at a dose of 200 mg/kg.
Data set [2] deals with Mus musculus. Description: Percent reduction in blood glucose is evaluated in db/db mice for euglycemic and hypolipidemic activities at a dose of 200 mg/kg.
Data set [3] concerns Mus musculus. Description: Percent reduction in blood glucose is evaluated in db/db mice for euglycemic and hypolipidemic activities at a dose of 100 mg/kg.
Data set [4] concerns Mus musculus. Put plainly: Percent reduction in triglyceride (TG) after 9 days of dosing in db/db is evaluated in mice for euglycemic and hypolipidemic activities at a dose of 100 mg/kg.
The subject of data set [5] is Mus musculus. Description: Percent reduction in blood glucose is evaluated in db/db mice for euglycemic and hypolipidemic activities at a dose of 10 mg/kg.
The subject of data set [6] is Mus musculus. Put plainly: Percent reduction in triglyceride (TG) after 9 days of dosing in db/db is evaluated in mice for euglycemic and hypolipidemic activities at a dose of 10 mg/kg.
For data set [7], the system named is Rattus norvegicus. Description: Tissue level at 10 mg/kg/po in wistar rats in blood. The class given is ADME, organism-based. Conditions: in vivo. An outline of the steps: (§1)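 Wistar rats, two per drug, given 10 mg/kg orally and sacrificed at plasma tmax. Blood/plasma drawn just before sacrifice. Tissues perfused with phosphate buffer pH 5.8 and homogenized 1:4 in buffer. Drug measured by HPLC and reported as µg/g wet tissue. Ratios are tissue over plasma.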

Data set [8] in a line: Pharmacokinetic Parameter [Area under curve (AUC)] was evaluated at 10 mg/kg (p.o.) in Wistar rats. It counts as ADME, organism-based. Further details: dose 10 mg/kg, route oral. The settings on record: rat, in vivo, po. An outline of the steps: (§2)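 Wistar rats (175-200 g), fasted 12 h, water free, fed 3 h post-dose. Single 10 mg/kg oral dose as 0.5% CMC suspension. Orbital sinus blood taken at 0, 0.5, 1, 2, 3, 5, 8, 12 and 24 h. Plasma assayed by reverse-phase C18 HPLC with fluorescence detection. Noncompartmental analysis gave AUC0-∞, Kel, t1/2, Cmax and tmax.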

The subject of data set [9] is Rattus norvegicus. Description: Tissue level at 10 mg/kg/po in wistar rats in plasma. Conditions: in vivo. It counts as ADME, organism-based. An outline of the steps: as §1
The nature of data set [10]: Ratio between level in brown fat to that of the level in plasma. The class given is ADME. An outline of the steps:
as §1

The subject of data set [11] is Rattus norvegicus. Put plainly: Tissue level at 10 mg/kg/po in wistar rats in subcutaneous fat. The class given is ADME, organism-based. Conditions: in vivo. The method, boiled down: as §1
For data set [12], the system named is Rattus norvegicus. Description: Tissue level at 10 mg/kg/po in wistar rats in brown fat. The settings on record: in vivo. The class given is ADME, organism-based. The method, boiled down:
as §1

The nature of data set [13]: Ratio between level in skeletal muscle to that of the level in plasma. The class given is ADME. The method, boiled down:
as §1

Data set [14] can be described thus: Pharmacokinetic Parameter [Kel(1/h)] was evaluated at 10 mg/kg (p.o.) in Wistar rats. The class given is ADME, organism-based. Further details: dose 10 mg/kg, route oral. Conditions: rat, in vivo, po. The method, boiled down: as §2
Data set [15] is described as follows: Ratio between level in blood to that of the level in plasma. It counts as ADME. The method, boiled down:
as §1

For data set [16], the system named is Mus musculus. Put plainly: Percent reduction in triglyceride (TG) after 9 days of dosing in db/db is evaluated in mice for euglycemic and hypolipidemic activities.
Data set [17] in a line: Ratio between level in heart to that of the level in plasma. The class given is ADME. An outline of the steps:
as §1

For data set [18], the system named is Rattus norvegicus. Description: Tissue level at 10 mg/kg/po in wistar rats in heart. It counts as ADME, organism-based. The settings on record: in vivo. The method, boiled down:
as §1

The nature of data set [19]: Pharmacokinetic Parameter (half-life) was evaluated at 10 mg/kg (p.o.) in Wistar rats. It counts as ADME, organism-based. On the set-up: dose 10 mg/kg, route oral. Conditions: rat, in vivo, po. An outline of the steps: as §2
Data set [20] can be described thus: Pharmacokinetic Parameter (Cmax) was evaluated at 10 mg/kg (p.o.) in Wistar rats. It counts as ADME, organism-based. On the set-up: dose 10 mg/kg, route oral. The settings on record: rat, in vivo, po. An outline of the steps:
as §2

The test system of data set [21] is Rattus norvegicus. Description: Tissue level at 10 mg/kg/po in wistar rats in liver. The class given is ADME, organism-based. Conditions: in vivo. The method, boiled down:
as §1

Data set [22] can be described thus: Pharmacokinetic Parameter [tmax(h)] was evaluated at 10 mg/kg (p.o.) in Wistar rats. It counts as ADME, organism-based. On the set-up: dose 10 mg/kg, route oral. The settings on record: rat, in vivo, po. An outline of the steps:
as §2

Data set [23] can be described thus: Ratio between level in subcutaneous fat to that of the level in plasma. The class given is ADME. The method, boiled down:
as §1

The test system of data set [24] is Rattus norvegicus. Put plainly: Tissue level at 10 mg/kg/po in wistar rats in skeletal muscle. It counts as ADME, organism-based. Conditions: in vivo. The method, boiled down:
as §1

The nature of data set [25]: Ratio between level in liver to that of the level in plasma. It counts as ADME, tissue-based. The method, boiled down: as §1
Data set [26] in a line: Pharmacokinetic parameter [area under curve (AUC)] was evaluated at 10 mg/kg (p.o.) in Wistar rats. It counts as ADME, organism-based. On the set-up: dose 10 mg/kg, route oral. The settings on record: rat, in vivo, po. An outline of the steps:
as §2

Data set [27] in a line: Pharmacokinetic parameter [Kel(1/h)] was evaluated at 10 mg/kg (p.o.) in Wistar rats. It counts as ADME, organism-based. Further details: dose 10 mg/kg, route oral. The settings on record: rat, in vivo, po. The method, boiled down:
as §2

The nature of data set [28]: Pharmacokinetic parameter (tmax(h)) was evaluated at 10 mg/kg (p.o.) in Wistar rats. Conditions: rat, in vivo, po. The class given is ADME, organism-based. Further details: dose 10 mg/kg, route oral. The method, boiled down:
as §2

The nature of data set [29]: Pharmacokinetic parameter (Cmax) was evaluated at 10 mg/kg (p.o.) in Wistar rats. It counts as ADME, organism-based. On the set-up: dose 10 mg/kg, route oral. The settings on record: rat, in vivo, po. An outline of the steps: as §2
Data set [30] can be described thus: Pharmacokinetic parameter (half-life) was evaluated at 10 mg/kg (p.o.) in Wistar rats. It counts as ADME, organism-based. On the set-up: dose 10 mg/kg, route oral. The settings on record: rat, in vivo, po. An outline of the steps:
as §2

Regarding `O=C1NC(=O)/C(=C/c2ccc(OCCN3CCc4ccccc43)cc2)S1`, the Reduction in the data set with Mus musculus [1] is reported as 83%; with Mus musculus [2], 61%.

As to `CN(CCOc1ccc(CC2SC(=O)NC2=O)cc1)c1ccccn1` (stereo unspecified) [ROSIGLITAZONE], the Reduction in the data set on Mus musculus [3] was 71%; with Mus musculus [4], 46%; with Mus musculus [5], 100%; in the data set on Mus musculus [1] it was 55%; with Mus musculus [2], 67%; with Mus musculus [6] it was 46%.

Turning to `O=C1NC(=O)/C(=C/c2ccc(OCCn3ccnc3)cc2)S1`, the Reduction turned out to be 72% in the data set on Mus musculus [1] and 13% in the data set on Mus musculus [2].

For the molecule `CN(CCOc1ccc(/C=C2\SC(=O)NC2=O)cc1)c1ccccn1`, the Reduction with Mus musculus [3] is 56%; with Mus musculus [4], 32%; with Mus musculus [5], 56%; in the data set on Mus musculus [6], 32%.

In the case of `O=C1NC(=O)C(Cc2ccc(OCCn3c4ccccc4c4ccccc43)cc2)S1` (stereo unspecified), the Reduction in the data set on Mus musculus [3] is 0%; in the data set with Mus musculus [4], 21%.

Consider `COC(=O)C(N)Cc1cn(CCOc2ccc(/C=C3\SC(=O)NC3=O)cc2)c2ccccc12` (stereo unspecified), for which the Reduction with Mus musculus [3] was determined as 27%; in the data set with Mus musculus [4], 64%.

Turning to `CN(CCOc1ccc(CC2SC(=O)NC2=O)cc1)c1ccccn1.O=C(O)/C=C\C(=O)O` (stereo unspecified) [ROSIGLITAZONE MALEATE], the Concentration worked out at 13800 ng/mL with Rattus norvegicus [7]; 27200 ng/mL in the data set with Rattus norvegicus [9]; 14.32 µg/g with Rattus norvegicus [11]; 2.1 µg/g with Rattus norvegicus [12]; 1.63 µg/g in the data set on Rattus norvegicus [18]; 10.9 µg/g with Rattus norvegicus [21]. For the same molecule, the Concentration with Rattus norvegicus [24] is 0.87 µg/g. Also, the AUC (as a rule, the area under the concentration-time curve, a measure of exposure) in data set [8] was 59200 ng·h/mL. Besides, the Reduction was 55% in the data set with Mus musculus [5] and 37% in the data set with Mus musculus [16]. Further, the Kp – broadly, the ratio of the level in a tissue or fluid to that in plasma or blood – in [10] was 0.08; in data set [13], 0.03; in data set [17], 0.06; in [23], 0.53; in data set [25], 0.4. This molecule had a k el in [14] of 0.0002 s⁻¹. The blood plasma ratio in [15] was 0.51. The half-life (commonly how long it takes for the measured level to halve) in [19] is 1.02 h. For the same molecule, in [20], the Cmax (as a rule, the highest concentration seen after dosing) is 29400 ng/mL. Besides, the Tmax (commonly the time at which the peak concentration occurs) in data set [22] came to 0.5 h.

Regarding `Cc1cc2ccccc2n1CCOc1ccc(/C=C2\SC(=O)NC2=O)cc1`, the values for the Reduction in the data set with Mus musculus [1] and with Mus musculus [2] were 41% and 16%, respectively.

Take `Cc1c(C)n(CCOc2ccc(/C=C3\SC(=O)NC3=O)cc2)c2ccccc12`: the Reduction was 2% in the data set with Mus musculus [1] and 40% in the data set with Mus musculus [2].

Consider `Cc1c(C)c2c(c(C)c1O)CCC(C)(COc1ccc(CC3SC(=O)NC3=O)cc1)O2` (stereo unspecified) [TROGLITAZONE], for which, in the data set with Mus musculus [5], the Reduction was determined as 41%.

Regarding `O=C1NC(=O)C(Cc2ccc(OCCN3CCc4ccccc43)cc2)S1` (stereo unspecified), the Reduction worked out at 79% with Mus musculus [1] and 33% in the data set on Mus musculus [2].

For `O=C1NC(=O)/C(=C/c2ccc(OCCn3ccc4cccnc43)cc2)S1`, the Reduction in the data set with Mus musculus [1] was 79%; with Mus musculus [2], 36%.

As for `O=C1NC(=O)C(Cc2ccc(OCCn3ccc4cccnc43)cc2)S1` (stereo unspecified), the Reduction in the data set on Mus musculus [1] was determined as 74%; with Mus musculus [2] it was 33%.

In the case of `O=C1NC(=O)/C(=C/c2ccc(OCCn3c(C(=O)O)cc4ccccc43)cc2)S1`, the Reduction is reported as 0% with Mus musculus [1] and 12% in the data set with Mus musculus [2].

Take `O=C1NC(=O)/C(=C/c2ccc(OCCn3ccc4cc(Cl)ccc43)cc2)S1`: the Reduction in the data set on Mus musculus [1] amounted to 11%; with Mus musculus [2], 39%.

In the case of `O=C1NC(=O)C(Cc2ccc(OCCn3ccc4ccccc43)cc2)S1` (stereo unspecified), the Concentration amounted to 7240 ng/mL with Rattus norvegicus [7]; 11800 ng/mL in the data set on Rattus norvegicus [9]; 1.5 µg/g in the data set on Rattus norvegicus [11]; 1.23 µg/g in the data set with Rattus norvegicus [12]; 2.45 µg/g with Rattus norvegicus [18]; 10.01 µg/g in the data set on Rattus norvegicus [21]. Further, the Concentration in the data set with Rattus norvegicus [24] worked out at 0.85 µg/g. Besides, the Reduction in the data set with Mus musculus [3] stood at 74%; with Mus musculus [4], 77%. The AUC in [26] was 129000 ng·h/mL. Moreover, in data set [27], the k el was 6.94e-05 s⁻¹. Further, the Kp in [10] was 0.1; in [13], 0.07; in data set [17], 0.21; in [23], 0.13; in [25] it was 0.85. The Tmax in data set [28] worked out at 3.67 h. The blood plasma ratio in data set [15] worked out at 0.62. This molecule had a Cmax in data set [29] of 14500 ng/mL. The same molecule gave a half-life in data set [30] of 3.28 h.

With `O=C1NC(=O)/C(=C/c2ccc(OCCn3cnc4ccccc43)cc2)S1`, the Reduction came to 76% with Mus musculus [1] and 33% in the data set with Mus musculus [2].

`O=C1NC(=O)/C(=C/c2ccc(OCCn3ccc4ccccc43)cc2)S1`: the Reduction in the data set with Mus musculus [16] worked out at 37%; in the data set on Mus musculus [2], 33%.

`CCOC(=O)c1cc2ccccc2n1CCOc1ccc(/C=C2\SC(=O)NC2=O)cc1`: the Reduction with Mus musculus [1] is on record as 13%; with Mus musculus [2] it was 0%.

Turning to `O=C1NC(=O)/C(=C\c2ccc(OCCn3c4ccccc4c4ccccc43)cc2)S1`, the figures for the Reduction in the data set on Mus musculus [3] and in the data set on Mus musculus [4] were 0% and 44%, respectively.
